A selection: hits, their analogues and other compounds. The true share with any hit is near 2%.
RAD52 anneal inh – blocks human RAD52 DNA annealing | recombinant RAD52 DNA annealing, FRET fluorescence | inhibition, % at 18.7 µM | P43351 | AID 651710 | hit rate 0.46% among 360,000;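 active = every replicate showing at least 50% inhibition; inconclusive = mean inhibition at least 50% but not in every replicate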
Xi reactivation – reactivates the inactive X chromosome in mouse fibroblasts; activation, % at 7.58 µM; hit rate 0.055% among 360,000; XiGFP mouse fibroblasts, % GFP-positive cells imaging, 3 d; cells co-treated with 5-aza-dC sensitizer; scaled so ellipticine positive control = 100%;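 active = mean normalized replicate activation at least 10% and every replicate at or above 10%; inconclusive = only one of the two criteria met; inactive = mean below 10% and not all replicates reach 10%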
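System: 68-5-11 XiGFP fibroblast line | Buffer or medium: DMEM containing 5-aza-dC | Compound: Single point | Times: Compounds 3 days, fix/stain 15 min at room temperature | Benchmarks: Positive control ellipticine, 6 µM final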
Ecoli rRNA inh – inhibitors of bacterial rRNA selective over humanized ribosomes; E. coli WT GFP vs humanized-ribosome RFP mutants, fluorescence, 24 h; active compounds read low; DMSO median 0, no signal -100; GFP signal change (wild-type ribosome), % (concentration not given with the values); hit rate 1.6% among 350,000;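 active = significant combined selectivity score with lowered wild-type GFP, culture density cut under 30%, mutant RFP and density less affected; inactive = any of these conditions unmet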
PglD DTNB – inhibitors of Campylobacter jejuni PglD acetyltransferase; AID 602405; inhibition, % at 12.5 µM; purified PglD enzyme, DTNB colorimetric CoA detection; hit rate 0.098% among 360,000; in the data active = inhibition above about 16%, passing the limit was not always enough; inconclusive = no clear call, values can overlap the other calls
E-sel inducer – induces E-selectin expression in human endothelial cells; P16581; HUVEC E-selectin immunofluorescence imaging; normalized: neutral wells 0, TNF-alpha wells 100; activation, % at 7.58 µM; hit rate 0.37% among 260,000;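 active = mean E-selectin-positive cell signal at least 10% of the positive control, reached in at least 60% of replicates, without over 20% cell loss; inconclusive = no rule given, readout overlaps actives, possibly toxicity-flagged; inactive = the rest, including those meeting only one limit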
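Material: HUVEC primary endothelial cells; Amount: 3,000 cells per well; Dosing: single concentration; Medium: EGM-2 growth medium on 0.1% gelatin-coated wells; Read-out basis: percent E-selectin-positive cells; Signal: immunofluorescence imaging; Control set: TNF-alpha, DMSO.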
RAD54 inh – blocks human RAD54 Holliday junction branch migration. hit rate 0.14% among 360,000. FAM/BHQ fluorescence. Q92698. inhibition, % at 10.4 µM;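 active = mean normalized replicate activity at least 40 and at least half of replicates scoring 40 or more; inconclusive = only one of the two criteria met; inactive = mean below 40 and under half of replicates reaching 40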;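 also: inhibitors cause a drop in the FAM fluorescence signal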
Target sequence (Q92698 whole entry, looked up): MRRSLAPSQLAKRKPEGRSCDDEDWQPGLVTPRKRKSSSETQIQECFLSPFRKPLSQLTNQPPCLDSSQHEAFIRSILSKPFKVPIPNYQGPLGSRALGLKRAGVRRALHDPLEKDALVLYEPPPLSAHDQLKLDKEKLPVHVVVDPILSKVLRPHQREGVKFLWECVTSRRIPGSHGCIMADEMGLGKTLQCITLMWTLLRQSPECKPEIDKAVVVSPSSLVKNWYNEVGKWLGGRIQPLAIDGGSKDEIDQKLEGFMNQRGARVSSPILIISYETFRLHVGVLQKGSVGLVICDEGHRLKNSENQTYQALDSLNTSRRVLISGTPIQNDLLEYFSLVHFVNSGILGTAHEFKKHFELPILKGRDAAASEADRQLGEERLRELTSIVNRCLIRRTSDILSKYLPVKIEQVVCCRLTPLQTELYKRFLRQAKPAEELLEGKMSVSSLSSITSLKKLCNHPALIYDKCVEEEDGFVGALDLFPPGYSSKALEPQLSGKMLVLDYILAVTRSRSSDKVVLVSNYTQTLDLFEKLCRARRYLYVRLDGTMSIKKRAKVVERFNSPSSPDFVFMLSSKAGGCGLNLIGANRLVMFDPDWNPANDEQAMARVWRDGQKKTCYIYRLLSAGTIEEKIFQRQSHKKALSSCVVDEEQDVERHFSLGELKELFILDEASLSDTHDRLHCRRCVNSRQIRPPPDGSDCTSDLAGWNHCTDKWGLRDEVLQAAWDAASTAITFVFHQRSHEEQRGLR
RAD52 DNA ctr – counter-screen for RAD52 inhibitors: DNA binding compounds; AC50, µM; Salmon sperm DNA/acridine orange FP displacement; hit rate 8% among 1,000; shares compounds with RAD52 anneal inh; AID 652128;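 active = fitted half-maximal concentration for signal loss at or below twice the highest dose tested, in every separate run, actives reach about 64 µM in these data; inconclusive = runs disagree, or flat partial signal loss, or poor fit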
Numbers stand for hits; ! = a repeat was not active.

Results for C[C@@H]1CN([C@@H](C)CO)S(=O)(=O)c2ccc(C3=CCCC3)cc2O[C@H]1CN(C)CC1CCOCC1 ?
RAD52 anneal inh: inactive; Xi reactivation: inactive; Ecoli rRNA inh: inactive; PglD DTNB: inactive; E-sel inducer: inactive; RAD54 inh: inactive

How did Cc1cccc(OCC(=O)Nc2ccc3c(c2)nc(CN2CCCCC2)n3C)c1 do in these assays?
RAD52 anneal inh: 67; Xi reactivation: inactive; Ecoli rRNA inh: inactive; RAD52 DNA ctr: inactive

What do the screens show for `COc1ccc(COC[C@]23Oc4ccccc4[C@H]([C@H]2COC(=O)c2ccccc2)N(C(=O)CC(C)=O)C(=O)N3C)cc1`?
RAD52 anneal inh: inactive; PglD DTNB: inactive; RAD54 inh: inactive

What do the screens show for `COc1ccc2c3c([nH]c2c1)[C@@H](CO)N(C(C)=O)CC31CCN(C(=O)Nc2ccc(F)cc2)CC1`?
RAD52 anneal inh: inactive; Xi reactivation: inactive; Ecoli rRNA inh: inactive; E-sel inducer: inactive

How did CO[C@H]1CN(C)C(=O)c2cc(NC(=O)NC(C)C)ccc2OC[C@@H](C)NC[C@H]1C do in these assays?
Xi reactivation: inactive; Ecoli rRNA inh: inactive; PglD DTNB: inactive; E-sel inducer: inactive; RAD54 inh: inactive

Results for CCCCCN=C(N)N/N=C/c1c[nH]c2ccc(OC)cc12 ?
RAD52 anneal inh: 56; Xi reactivation: inactive; PglD DTNB: inactive; E-sel inducer: inactive; RAD54 inh: inactive; RAD52 DNA ctr: inactive

What do the screens show for `Cc1[nH]n2c(=O)c3c(nc2c1-c1ccc(F)cc1)CCCC3`?
RAD52 anneal inh: inactive; Xi reactivation: inactive; Ecoli rRNA inh: inactive

What do the screens show for `COc1ccc(N)cc1NC(=O)CN1CCCC1`?
RAD52 anneal inh: 79.4; Xi reactivation: inactive; Ecoli rRNA inh: inactive; PglD DTNB: inactive; RAD54 inh: inactive; RAD52 DNA ctr: inactive

What do the screens show for `COc1ccccc1NC(=O)N[C@@H]1CC[C@H](CCNS(=O)(=O)c2ccc(Cl)cc2)O[C@@H]1CO`?
RAD52 anneal inh: inactive; Xi reactivation: inactive; Ecoli rRNA inh: inactive; PglD DTNB: inactive; E-sel inducer: inactive; RAD54 inh: inactive

How did CNC(=O)Nc1ccc2nc(C)oc2c1 do in these assays?
RAD52 anneal inh: inactive; Xi reactivation: inactive; Ecoli rRNA inh: inactive; PglD DTNB: inactive; E-sel inducer: inactive; RAD54 inh: inactive

Results for COc1cccc(OCC(O)CN2CCC(CN3C(=O)c4cccc5cccc(c45)C3=O)CC2)c1 (stereo unspecified) ?
RAD52 anneal inh: 86; Xi reactivation: inactive; Ecoli rRNA inh: inactive; RAD52 DNA ctr: inactive

How did C[C@H](NC(=O)C[C@H]1C[C@H]2c3cc(NC(=O)C4CCC4)ccc3O[C@H]2[C@@H](CO)O1)c1ccccc1 do in these assays?
RAD52 anneal inh: inactive; Xi reactivation: inactive; Ecoli rRNA inh: inactive; PglD DTNB: inactive; E-sel inducer: inactive; RAD54 inh: inactive

What do the screens show for `CO[C@H]1CN(C)C(=O)c2cc(NS(C)(=O)=O)ccc2OC[C@H](C)N(Cc2cccnc2)C[C@@H]1C`?
Xi reactivation: inactive; Ecoli rRNA inh: inactive; E-sel inducer: inactive

Results for Cc1cc(N2CCN(C)CC2)nc2ccc(NC(=S)N3CCN(c4ccccn4)CC3)cc12 ?
RAD52 anneal inh: 71; Xi reactivation: inactive; Ecoli rRNA inh: inactive; E-sel inducer: inactive; RAD52 DNA ctr: inactive

What do the screens show for `Cc1ccc(-c2[nH]c3cc(C(=O)NCCCn4ccnc4)ccc3c(=O)c2O)cc1`?
RAD52 anneal inh: 80.5; Xi reactivation: inactive; Ecoli rRNA inh: -20.6; PglD DTNB: inactive; RAD54 inh: inactive; RAD52 DNA ctr: inactive

How did Cc1cc(C)n(CC(O)COc2ccccc2)n1 (stereo unspecified) do in these assays?
PglD DTNB: inactive; RAD54 inh: inactive

How did CN(C)c1ccc2c(c1)[C@@H]1C[C@@H](CC(=O)NC3CCCC3)O[C@H](CO)[C@@H]1O2 do in these assays?
RAD52 anneal inh: inactive; Xi reactivation: inactive; Ecoli rRNA inh: inactive; PglD DTNB: inactive; E-sel inducer: inactive; RAD54 inh: inactive

Results for C[C@@H]1CCCCO[C@H](CN(C)S(C)(=O)=O)[C@H](C)CN([C@@H](C)CO)C(=O)c2cc(NC(=O)Nc3cccc4ccccc34)ccc2O1 ?
RAD52 anneal inh: inactive; Xi reactivation: inactive; Ecoli rRNA inh: inactive; PglD DTNB: inactive; E-sel inducer: inactive; RAD54 inh: inactive

What do the screens show for `Cc1nc2ccc(NC(=S)N3CCN(c4ccccn4)CC3)cc2nc1C`?
RAD52 anneal inh: inactive; Xi reactivation: inactive; Ecoli rRNA inh: inactive; E-sel inducer: inactive

What do the screens show for `Cc1ccc(C(=O)N/C(=C\c2ccc(-c3cccc([N+](=O)[O-])c3)o2)C(=O)NCCCN(C)C)cc1`?
RAD52 anneal inh: 67; Xi reactivation: inactive; Ecoli rRNA inh: -29; PglD DTNB: inactive; E-sel inducer: inactive; RAD54 inh: inactive; RAD52 DNA ctr: inactive

How did CCCNC(=O)N1CC(=O)N2[C@H](CO)[C@H](c3ccc(C#Cc4ccc(F)cc4)cc3)[C@H]2C1 do in these assays?
RAD52 anneal inh: inactive; Xi reactivation: inactive; Ecoli rRNA inh: inactive; E-sel inducer: inactive

Results for CCN1CCN(Cc2ccc(NC(=O)c3ccc(C)c(NC(=O)C(=O)c4c[nH]c5ccccc45)c3)cc2C(F)(F)F)CC1 ?
RAD52 anneal inh: 98.5!; Xi reactivation: inactive; Ecoli rRNA inh: inactive; PglD DTNB: inactive; E-sel inducer: inactive; RAD54 inh: inactive; RAD52 DNA ctr: inactive

Results for COCC(=O)O[C@]1(CCN(C)CCCc2nc3ccccc3[nH]2)CCc2cc(F)ccc2[C@@H]1C(C)C ?
RAD52 anneal inh: 54; Xi reactivation: inactive; Ecoli rRNA inh: inactive; PglD DTNB: inactive; E-sel inducer: inactive; RAD54 inh: inactive; RAD52 DNA ctr: inactive

What do the screens show for `Clc1ccc2[nH]c3c(c2c1)CNCC3`?
RAD52 anneal inh: 65.0; Xi reactivation: inactive; Ecoli rRNA inh: inactive; PglD DTNB: inactive; E-sel inducer: inactive; RAD54 inh: inactive; RAD52 DNA ctr: inactive

What do the screens show for `CCc1ccc(OCCNc2cc(N3CCNC(C)C3)ccc2[N+](=O)[O-])cc1` (stereo unspecified)?
RAD52 anneal inh: inactive; Xi reactivation: inactive; Ecoli rRNA inh: inactive; PglD DTNB: inactive; E-sel inducer: inactive; RAD54 inh: inactive; RAD52 DNA ctr: inactive

How did FC(F)(F)c1ccc(CN2CCN(Cc3ccco3)CC2)cc1 do in these assays?
RAD52 anneal inh: 97; Xi reactivation: inactive; Ecoli rRNA inh: inactive; PglD DTNB: inactive; E-sel inducer: inactive; RAD54 inh: inactive; RAD52 DNA ctr: inactive

What do the screens show for `O=C1c2ccccc2C(=O)c2c(NCCCN(CCO)CCO)cccc21`?
RAD52 anneal inh: 93.1; Xi reactivation: inactive; Ecoli rRNA inh: inactive; RAD52 DNA ctr: 4.26µM
